Most compounds without a hit are left out; they make up all but 1.1% or so of the library.
RBBP9 inh = inhibitors of human serine hydrolase RBBP9; recombinant RBBP9, FP-Rh probe fluorescence polarization; 0.2% of 220,000 active; inhibition, % at 7.94 µM; O75884;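 active = inhibition above the campaign mean of all tested compounds plus 3 SD, cut at about 14% in these data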
Target sequence (O75884 whole entry, looked up): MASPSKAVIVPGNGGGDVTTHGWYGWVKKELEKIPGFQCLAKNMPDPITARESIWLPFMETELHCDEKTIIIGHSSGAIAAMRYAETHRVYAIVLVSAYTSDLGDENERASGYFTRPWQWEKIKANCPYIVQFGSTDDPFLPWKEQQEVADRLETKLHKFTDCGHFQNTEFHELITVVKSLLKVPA
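Measured by: FP readout at 525/598 nm; material: recombinant human RBBP9; also added: Serine-hydrolase probe FP-Rh, 375 nM pre-mixing; medium: Tris buffer pH 8.0, NaCl, Pluronic; replication: one well per compound; doses: one concentration, 7.94 µM nominal, 0.794% DMSO; timing: preincubation 30 min plus labeling 45 min at 25 °C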
NCF1 inh = inhibitors of human p47phox binding; P14598; p47phox/p22phox peptide binding, fluorescence polarization, 2 h; inhibition, % at 24.7 µM; 0.53% of 220,000 active; AID 1274;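 active = inhibition above about 30%, limit read from the data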
Target sequence (P14598 whole entry, looked up): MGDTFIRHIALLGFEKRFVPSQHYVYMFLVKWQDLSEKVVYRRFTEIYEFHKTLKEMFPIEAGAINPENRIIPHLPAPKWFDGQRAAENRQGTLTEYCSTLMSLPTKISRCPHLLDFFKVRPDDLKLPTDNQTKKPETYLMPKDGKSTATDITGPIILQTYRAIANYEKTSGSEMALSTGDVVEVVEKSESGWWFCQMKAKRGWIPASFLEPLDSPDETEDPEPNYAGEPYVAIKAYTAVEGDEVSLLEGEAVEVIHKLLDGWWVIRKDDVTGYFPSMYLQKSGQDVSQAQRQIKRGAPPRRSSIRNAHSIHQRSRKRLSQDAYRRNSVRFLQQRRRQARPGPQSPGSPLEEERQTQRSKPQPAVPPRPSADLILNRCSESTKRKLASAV
m-calpain inh = inhibitors of pig calpain II; inhibition, % at 16 µM; 0.37% of 220,000 active; purified calpain II, fluorogenic peptide substrate, 30 min; AID 1236;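 active = inhibition above about 50%, limit read from the data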
Furin inh = blocks human furin protease activity; purified furin, fluorogenic substrate cleavage; inhibition, % at 20 µM or 30 µM; 0.061% of 220,000 active; AID 463115; in the data active = inhibition above about 25%
Of the large screens only hits and unclear results are named; the others gave an inactive call; ! = not active in a repeat.

CCn1c(COc2ccc(Cl)cc2)nnc1SCc1ccc(C#N)cc1	none
O=C(N/N=C1\CCCc2ccccc21)c1cccc([N+](=O)[O-])c1	none
COc1ccc(Cl)cc1NC(=O)C1CCCO1 (stereo not drawn)	none
CCc1ccc(OCC(=O)c2c(O)c3ccccc3oc2=O)cc1	none
Cc1nc(SCC(=O)Nc2ccccc2)c2oc3ccccc3c2n1	none
COc1ccc2nc(N=Nc3ccc(N(C)C)cc3)sc2c1	none
C/C(=N\Nc1ccc(S(N)(=O)=O)cc1[N+](=O)[O-])c1ccc2c(c1)OCO2	NCF1 inh 37.5
c1ccc(-c2nnc(CN3CCN(C(c4ccccc4)c4ccccc4)CC3)o2)cc1	NCF1 inh 159
C#CCOCCOCCOCCNc1nc(N2CCN(C(=O)C(CCC(=O)O)n3cc(C(N)CC(C)C)nn3)CC2)nc(N2CCN(C(=O)C(Cc3cc4ccccc4[nH]3)n3cc(C(N)Cc4ccc(O)cc4)nn3)CC2)n1 (stereo not drawn)	none
COc1ccc(OC)c(N(CC(=O)N2CCN(c3cc(Cl)ccc3C)CC2)S(C)(=O)=O)c1	m-calpain inh 57.2
N#CC(C#N)=C1C=C2C=C(N3CCOCC3)CCC2CC1 (stereo not drawn)	NCF1 inh 65
CC1=CC(=C2C(=O)c3ccccc3C2=O)C=C(C)O1	NCF1 inh 69
O=C(OCc1nnc(-c2ccccc2)o1)c1ccc2c(c1)OCO2	m-calpain inh 72.4
CCOc1ccccc1C(=O)N1c2ccccc2Sc2ccccc21	m-calpain inh 55.1
COc1cc(Br)cc(CNc2ccc(F)c([N+](=O)[O-])c2)c1O	m-calpain inh 91
CCCC(=O)Nc1cc(=O)n(C)c(=O)n1C	NCF1 inh 60
Cc1ccc(NC(=O)COc2cccc(/C=C3\SC(=S)N(CCC(=O)O)C3=O)c2)cc1Cl	m-calpain inh 75.7
O=C(Nc1cccc([N+](=O)[O-])c1)C1C2CC/C=C\CCC21 (stereo not drawn)	NCF1 inh 138
COc1ccc(C(=O)Nc2cccc(-c3cc4ccccc4oc3=O)c2)cc1[N+](=O)[O-]	NCF1 inh 32
O=[N+]([O-])c1ccc(/C=C/C2=NN(c3ccccc3)C(c3ccco3)C2)cc1 (stereo not drawn)	NCF1 inh 34
CN1CCN(NC(=O)c2cc(Br)ccc2Cl)CC1	none
CCC(Sc1ncccc1C(=O)O)C(=O)N1CCCC1 (stereo not drawn)	Furin inh 28
Cn1nc(C(F)(F)F)c2cc(NC(=O)OCc3ccc(C(C)(C)C)cc3)sc21	none
N#CC(c1ccccc1)c1ccc2c(C(F)(F)F)cc(C(F)(F)F)nc2n1 (stereo not drawn)	none
C#CC1(NC(=O)NCCCC)CCCCC1	NCF1 inh 57.1
COc1ccc(C2NC(=S)NC(O)(C(F)(F)F)C2C(=O)c2cccs2)cc1 (stereo not drawn)	none
CCN(CC(=O)NC(C)(C)C)C(=O)CCl	none
CCc1nnc(NC(=O)CCC(=O)N2CCCC2)s1	NCF1 inh 89.9
COc1cc(-c2nc(=S)[nH][nH]2)cc(OC)c1OC	none
O=C(c1ccco1)N1CCN(Cc2nc(Cc3ccccc3)no2)CC1	NCF1 inh 131
CCN(CC)S(=O)(=O)c1ccc(-n2c(=O)c(C(C)C)c(C)n2C)cc1	none
COc1ccc2nc(/N=C/c3c(C)[nH]n(-c4ccc(C)cc4)c3=O)sc2c1	NCF1 inh 34
COc1cc2c3c(c1)C(C)CC(C)(C)N3C(=O)C2=O (stereo not drawn)	none
CCOC(=O)COc1c(/C=N\O)cc(Cl)cc1OC	none
O=c1oc2ccccc2cc1-c1nc(-c2cccs2)cs1	NCF1 inh 52
Clc1ccccc1-c1nnc2sc(-c3cccs3)nn12	m-calpain inh 51.7
CC(C)CC(=O)Nc1ccc2ccccc2c1	NCF1 inh 91!
O=C(OCC(=O)N1CCN(C(=O)c2ccco2)CC1)c1cc(-c2ccc(Cl)c(Cl)c2Cl)nc2ccccc12	NCF1 inh 36.8
O=C1c2ccccc2C(=O)c2c(NCCCN(CCO)CCO)cccc21	NCF1 inh 37
O=C(NCc1cccc(Cl)c1)c1ccc(-c2csnn2)cc1	NCF1 inh 115.5
C/C(=N\NC(=O)c1cccnc1)c1ccc(C)c([N+](=O)[O-])c1	none
CCOc1ccc(Nc2nnc(SCc3nc4ccccc4c(=O)[nH]3)s2)cc1	m-calpain inh 51.6
Cc1csc(SCC(=O)Nc2cccc3nsnc23)n1	NCF1 inh 144
Cc1ccc(S(=O)(=O)NCCC(=O)OCC(=O)Nc2ccccc2Cl)cc1	NCF1 inh 33.0
COc1ccc(Cl)cc1C(=O)NNC(=O)CSc1nnnn1C	none
CCOc1ccccc1N(C(=O)Nc1cccc(Cl)c1)C1=NC(C)CS1 (stereo not drawn)	NCF1 inh 35
Cc1nc(CNC(=O)CC2C(=O)NCCN2Cc2cccc(Oc3ccccc3)c2)cs1 (stereo not drawn)	none
O=C(Nc1ccc2nc(-c3ccccn3)[nH]c2c1)C1CCCCC1	NCF1 inh 40
COC(=O)c1c(-c2c(Cl)cccc2Cl)noc1NC(=O)N(C)C	none
NC(=O)CCn1c(=O)oc2ccccc21	NCF1 inh 67.9
Cc1ccc(OC/C(=N\O)C(C)(C)C)c([N+](=O)[O-])c1	none
CCc1cc2c3c(c1)C(C)CC(C)(C)N3C(=O)/C2=C1\SC(=O)NC1=O (stereo not drawn)	m-calpain inh 57
CCOc1cc(NC(=O)C2CCCO2)c(OCC)cc1NC(C)=O (stereo not drawn)	NCF1 inh 103.2
CCc1nnc(NS(=O)(=O)c2ccc(NC(=S)NC(=O)c3ccccc3)cc2)s1	none
O=C(O)C1CCCCC1C(=O)NCc1cn2ccccc2n1 (stereo not drawn)	NCF1 inh 36.5
CN1CCN(NC(=O)CN2C(=O)S/C(=C\c3c(Cl)cccc3Cl)C2=O)CC1	none
Cc1cc(C)c(S(=O)(=O)Nc2ccc(O)cc2)c(C)c1	none
COc1cccc(-c2cc(C(=O)N3CCCc4ccccc43)no2)c1	none
Cc1sc2cc3c(c(C(=O)c4ccccc4)[n+]2c1C)-c1cccc2cccc-3c12	NCF1 inh 37
Cc1csc(SCC(=O)NC(C)c2ccccc2)n1 (stereo not drawn)	none
COc1cc(/C=C2\SC(=O)N(c3ccc(Cl)cc3)C2=O)cc([N+](=O)[O-])c1O	none
O=c1oc2ccccc2c(O)c1/C=C1\C=Nc2ccccc21	NCF1 inh 45.9
O=C(c1ccc(Cl)cc1Cl)N1CCC(c2nc3c(nnn3Cc3ccco3)c(=O)[nH]2)CC1	m-calpain inh 70
CC(=O)Nc1sc(C)c(C)c1C(=O)OCC(=O)Nc1cc(S(=O)(=O)N2CCCCC2)ccc1Cl	none
Cc1cccc(Nc2nc3c(S(=O)(=O)c4ccccc4)nnn3c3ccccc23)c1	none
C#CCOCCOCCOCCNc1nc(N2CCN(C(=O)[C@H](Cc3cc4ccccc4[nH]3)n3cc([C@@H](N)Cc4ccc(O)cc4)nn3)CC2)nc(N2CCN(C(=O)[C@H](Cc3cc4ccccc4[nH]3)n3cc([C@@H](N)CC(C)C)nn3)CC2)n1	NCF1 inh 73 (no result: RBBP9 inh)
Cc1ccc(CNC(=O)COC(=O)CCCOc2ccc(Cl)cc2Cl)cc1	NCF1 inh 72
Cc1cc(C)nc(SCCC(=O)Nc2ccccc2)n1	NCF1 inh 88
Cc1ccc(C(=O)NC(=S)NCc2cccnc2)cc1C	none
Cc1ccc(N(CC(=O)NC(C)(C)C)C(=O)CNC(=O)c2cccs2)c(C)c1	none
COc1cccc(NC(=O)CN(C)CC(=O)Nc2ccc(Cl)cc2[N+](=O)[O-])c1	m-calpain inh 55.1
COc1cc(/C=C2\SC(=O)N(c3cccc(Cl)c3)C2=O)cc([N+](=O)[O-])c1O	m-calpain inh 65.9
